These results are taken from PMC3772642 (Nature, 2009).

No end group written: not given here. *: point of attachment. Dansyl = CN(C)c1cccc2c(S(=O)(=O)*)cccc12; Me3 = trimethyl-lysine, K(Me3)

One assay concerns the target ΔEed (Homo sapiens, UniProt O75530, M370T). Description: crystal structure of ΔEed with ligand. Type of assay: binding. Particulars: crystallisation additive 0.6–0.7 M NDSB-195, 4.0–4.1 M formate. In a few lines:
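ΔEed carrying Met-370Thr was purified by size exclusion (50 mM Tris-HCl pH 8.7, 150 mM NaCl, 3 mM TCEP) and held at 1.5 mg/ml with peptide at 7-fold molar excess, 15 mM TCEP. Hanging-drop vapour diffusion was run at 18 °C, mixing equal volumes with 3.7–3.9 M formate. Apo ΔEed (2.5 mg/ml) used 4.0–4.1 M formate with 0.6–0.7 M NDSB-195.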

The test system of assay [1] is chromatin reconstituted with histones containing the different levels of H3K36 methylation. Description: pull-down, H3K36 methylated chromatin. Type of assay: binding. To be noted: NiNta pull-down, Fig. S8. The gist of the method: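 Chromatin arrays were built from recombinant histones carrying single chemically installed methyl-lysine analogs, assembled into octamers, formed by salt dialysis and cleared of free histone on an agarose column. 2 ug chromatin was incubated with 2 ug full-length His-tagged Eed in 50mM Tris pH8.0, 50mM NaCl, 1 mM EDTA, 0.1% NP40 for 2 hours at 4°C with NiNta beads. Beads were washed extensively, eluted in SDS loading buffer and analysed by western blot.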

Assay [2] has as its system chromatin trimethylated on H3K9. Description: pull-down, chromatin trimethylated on H3K9. To be noted: 2 ug chromatin, 2 ug protein or complex, 2 hours at 4 C, western blot. In kind it is binding. The gist of the method: (§1)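 Recombinant histones were made in E. coli, assembled into octamers and formed into chromatin by salt dialysis, then purified on an agarose column. Chromatin (2 ug) was incubated with 2 ug Sf9-reconstituted PRC2-Ezh2 in 50 mM Tris pH 8.0, 50 mM NaCl, 1 mM EDTA, 0.1% NP40 with M2 beads for 2 h at 4 °C. Beads were washed, eluted in SDS loading buffer and analysed by western blot against a beads-only control.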
(A western blot detects proteins with antibodies after separation by electrophoresis.)

For another assay, the system named is nucleosomes. The experiment in a line: pull-down, nucleosomes. To be noted: methylated or unmodified nucleosomes, not separated. In kind it is binding. In a few lines:
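Reconstituted chromatin arrays (salt dialysis, agarose-column purified to remove free histone) at 2 ug were incubated with 2 ug protein or complex in 50mM Tris pH8.0, 50mM NaCl, 1 mM EDTA, 0.1% NP40 for 2 hours at 4°C. Capture was on NiNta beads for Eed or M2 beads for PRC2. After extensive washing, beads were eluted in SDS loading buffer and analysed by western blot.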

The subject of another assay is unmodified chromatin. Description: pull-down, unmodified chromatin. In kind it is binding. To be noted: M2-Beads pull-down, 2 hours at 4 C, western blot. In a few lines: as §1
Assay [3] concerns the target truncated version of Eed (residues 77 to 441), ΔEed (UniProt O75530). The experiment in a line: other fluorescence titration.
The target in assay [4] is truncated version of Eed (residues 77 to 441), ΔEed (UniProt O75530 78-441, Met-370Thr). Description: other fluorescence titration.

Take `CC[N+](C)(C)CCCS(=O)(=O)[O-]` [NDSB-195]: the “electron density in central pocket of ΔEed” value at ΔEed is “able to build into the extra electron density”. Take Eed: full-length His-tagged Eed protein: the “interaction with H3K36 methylated chromatin” value in assay [1] was “not able to interact”. In addition, the “interaction with chromatin trimethylated on H3K9” value in assay [2] is recorded as “did bind”. Regarding “PRC2 Eed (Phe-97Ala): mutant PRC2 complex containing Eed (Phe-97Ala)”, the interaction with nucleosomes entry with nucleosomes is “does not show binding to chromatin”. The same measure, in the same setting: the value for “PRC2 Eed (Tyr-365Ala): mutant PRC2 complex containing Eed (Tyr-365Ala)” was “does not show binding to chromatin”.

For “PRC2: PRC2 complex purified from insect cells co-infected with baculovirus expressing each of the subunits”, the “interaction with chromatin trimethylated on H3K9” value in assay [2] is “bound significantly tighter”. Also, the “interaction with unmodified chromatin” value in the assay with unmodified chromatin is reported as “displayed some binding”.

R26A of H3K27me3 peptide: in assay [3], the fold reduction of binding against the H3K27me3 peptide turned out to be 1.5 fold. Consider “ΔEed: truncated version of Eed (residues 77 to 441)”, for which the interaction with nucleosomes entry with nucleosomes is “failed to interact with nucleosomes”. Consider KKKARK(Me3)SAGAAK(Dansyl) (not fully specified; printed as KKKARK(Me3)SAGAAK-dansyl) [dansyl labelled peptide KKKARK(Me3)SAGAAK-dansyl], for which the binding result in assay [4] was “binds”.
